NadD inh – inhibitors of S. aureus NadD, primary screen, biochemical, colorimetric, uHTS | Nicotinate-nucleotide adenylyltransferase NadD (Staphylococcus aureus N315) | purified NadD enzyme, colorimetric absorbance read-out | inhibition, % at 20 µM | 0.78% of 360,000 active; in the data active = inhibition above about 26%
rCAG binder – binders of r(CAG) RNA repeats, primary screen, biochemical, fluorescence | r(CAG) RNA repeat, TO-PRO-1 dye displacement fluorescence | inhibition, % at 3 µM | 1.3% of 370,000 active | AID 651821, 2012;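 active = inhibition above the plate cutoff, the mean of all test compounds on that plate plus 3 SD, cut at about 35% in these data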;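 note: 0% = DMSO alone and 100% = 100 µM mitoxantrone as full dye displacement; higher means more dye released from RNA so lower well fluorescence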
core dimer inh – inhibitors of HCV core protein dimerization, primary screen, biochemical, TR-FRET, high-throughput. inhibition, % at 5 µM. AID 1899, 2009. TR-FRET GST/Flag-core106 dimerization, 1536-well. 0.33% of 300,000 active;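 active = inhibition above the mean of all tested compounds plus 3 SD, set per screening campaign, cut at about 45% in these data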
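Material: GST/Flag-tagged HCV core106 proteins. Incubation: 4 h, 22.5 °C incubation. Read-out basis: inhibition (%) from 671 over 617 nm ratio. Measured by: TR-FRET, excitation 340 nm, emission 617 and 671 nm.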
ABHD5-PLIN5 inh – ABHD5-PLIN5 interaction inhibitors, primary screen, cell lysate, split luciferase complementation, luminescence; Split G. princeps luciferase complementation, 4 h; 0.78% of 360,000 active; inhibition, % at 4 µM; Perilipin-5 (Homo sapiens) + 1-acylglycerol-3-phosphate O-acyltransferase ABHD5 (Homo …; AID 602281, 2012;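 active = inhibition above the mean inhibition across every tested compound plus 3 SD, cut at about 22% in these data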;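 note: 0% = DMSO only wells and the 100% control is not disclosed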
ABHD5-PLIN5 conf – ABHD5-PLIN5 interaction inhibitors, confirmation, biochemical, luminescence; shares compounds with ABHD5-PLIN5 inh; inhibition, % at 4 µM; 67% of 2,200 active; AID 651612, 2012; in the data active = inhibition above about 23%;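 note: 0% = DMSO vehicle wells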
HNF4 split-luc – HNF4 dimerization inhibitors, counter-screen for ABHD5-PLIN5 interaction inhibitor project, biochemical, split-luciferase complementation, luminescence | shares compounds with ABHD5-PLIN5 inh | inhibition, % at 4 µM | 77% of 2,200 active;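 active = mean inhibition across replicate wells exceeding the computed hit threshold, cut at about 13% in these data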;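 note: light from luciferase halves that rejoin when HNF4 fusion proteins dimerize; 0% = DMSO only wells and the 100% control is not given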
Active calls of the source: *; x = no result shown. This is a sample that favours compounds with a hit; in the whole collection about 2.6% have one here.

SMILES | NadD inh | rCAG binder | core dimer inh | ABHD5-PLIN5 inh | ABHD5-PLIN5 conf | HNF4 split-luc
Cc1noc(C)c1COc1ccc(C(=O)NCC2(N(C)C)CCCCC2)cc1 | -1.1 | -0.1 | x | 4.9 | x | x
CCOc1ccc(-c2cc(C)[n+](CCc3ccc(OC)c(OC)c3)c(-c3ccc(OCC)cc3)c2)cc1 | -3.3 | 8.0 | x | 24.3* | 7.4 | 9.8
N#CC(=C(O)c1ccc(S(=O)(=O)N(CCCl)CCCl)cc1)c1nc2ccccc2[nH]1 | 10.0 | 6.3 | x | 4.3 | x | x
CCOC(=O)[C@]12Cc3cc(C)ccc3[C@H]1N(C(C)C)C(=O)c1ccccc12 | -5.6 | -0.2 | x | 26.2* | 25.2* | 21.4*
COC(=O)C1=C(c2cccc(C#N)c2)C[C@@H]2CC[C@H]1N2C(=O)NCCNC(C)=O | -2.7 | -2.4 | x | 2.9 | x | x
O=C1NC(=O)N(Cc2ccc(F)cc2)C(=O)/C1=C\c1ccc(N2CCCC2)cc1 | 33.5* | 16.9 | 40.5 | -16.8 | x | x
CCOC(=O)C1C(OC(=O)c2ccccc2)CC2CCC1N2C (configuration not stated) | 0.1 | -2.4 | x | 25.7* | 34.8* | 1.4
c1ccc(-c2nnc(C3CC(c4cccnc4)=NO3)o2)cc1 (configuration not stated) | 1.7 | -4.3 | 1.8 | -6.8 | x | x
Cn1c(O)c(/C=N/c2ncccn2)c(=O)n(C)c1=O | -4.3 | -3.0 | -4.7 | 40.0* | 8.1 | 23.1*
COc1ccc(C(=O)OCC2CN2c2cccc([N+](=O)[O-])c2)cc1 (configuration not stated) | 2.7 | 2.3 | x | 1.9 | x | x
O=C(O)c1cc2ccccc2n1C1CCN(Cc2ccccc2)CC1 | x | 7.4 | x | x | x | x
O=C1CC(c2cccnc2)=NN1c1ccc(Cl)cc1Cl | 2.7 | 15.1 | -0.2 | 23.5* | 0.0 | -0.1
CCCCn1c(N)c(C(=O)OCCOC)c2nc3ccccc3nc21 | 0.6 | -0.6 | 0.8 | -4.3 | x | x
CCN(CC)c1ccc(/C=C/[N+](=O)[O-])cc1 | -1.9 | -7.8 | 0.1 | 53.5* | 96.3* | 95.7*
C[CH2][Hg][S]c1ccccc1C(=O)O | 9.6 | -0.5 | -7.5 | 28.4* | 49.4* | 83.2*
O=C(NN=Cc1ccc(N(CCCl)CCCl)cc1)c1cc(=O)[nH]c(=O)[nH]1 | 5.3 | 2.1 | x | 0.4 | x | x
Cc1cc(C)n(-c2ccc(NN=C(C#N)C#N)cc2)n1 | -0.9 | 18.7 | -2.6 | 43.8* | 49.0* | 42.6*
O=C1NC(=O)C(=Cc2ccc(N3CCN(C(=O)c4ccccc4)CC3)c([N+](=O)[O-])c2)C(=O)N1 | 11.0 | -1.1 | 9.9 | 40.9* | 91.2* | 90.0*
CC1NC(=O)NC(=O)C1Br (configuration not stated) | -0.4 | 1.9 | x | -0.4 | x | x
Cc1ccc2nc(-c3ccc(CN4CCC(n5c(=O)[nH]c6ccccc65)CC4)cc3)c(-c3ccccc3)nc2c1 | 25.0 | 10.9 | x | 3.3 | x | x
Cn1c(O)c(/C=C2\C=Nc3ccccc32)c(=O)n(C)c1=O | -1.9 | -0.8 | -4.2 | 34.7* | 6.8 | 17.1*
CN1C2CCC1C(C(=O)O)C(OC(=O)c1ccccc1)C2 (configuration not stated) | 1.0 | -3.8 | x | 5.3 | x | x
CCCCCN1C(=O)c2ccccc2[C@@]2(C(=O)OCC)Cc3cc(OC)ccc3[C@@H]12 | -5.2 | -1.2 | x | 25.1* | 14.2 | 12.3
O=c1[nH]c(=O)n(-c2cccc(F)c2)c(O)c1/C=C1\C=Nc2ccccc21 | -0.4 | 5.7 | 4.2 | 16.4 | x | x
CCC1(CC)C(=O)NC(=O)N(c2ccccc2)C1=O | 5.7 | 4.9 | x | -4.5 | x | x
Cc1cccc(-n2c(O)c(C=Nc3ccc(Br)cn3)c(=O)[nH]c2=O)c1 | 2.6 | 1.7 | -4.0 | 24.2* | 6.8 | 28.1*
CCN(CC)S(=O)(=O)c1ccc(NN=C(C#N)C#N)cc1 | 3.1 | 28.5 | -1.2 | 25.8* | 44.3* | 34.8*
CC(C)Oc1ccc(CC2(CCc3ccncc3)C(=O)NC(=O)NC2=O)cc1 | 1.1 | -2.7 | -0.8 | 1.6 | x | x
Cc1cc(C)c(S(=O)(=O)N2Cc3ccccc3-n3nncc3C2)c(C)c1 | -2.2 | -0.1 | x | 0.3 | x | x
